Bioassay records deposited in PubChem BioAssay by several laboratories.
Only some compounds are listed: those with a hit (about 1.5% of all), similar ones and a draw of the others.
VLA-4 inh: inhibition in a human VLA-4 binding assay. VLA-4 expressing cells, ligand binding flow cytometry. inhibition, % (about 7 µM as worked out from the volumes in the protocol). actives 0.2% (n = 330,000). AID 2557; in the data active means inhibition above about 50%
Platelet DG rel: modulates dense granule release in human platelets. human platelet-rich plasma, SFLLRN dense granule ATP release, luminescence. inhibition, %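 (compounds screened at 7.5 µM in platelet-rich plasma)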. actives 0.22% (n = 300,000);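 active means mean replicate score, as percent of positive control, at or above 50; inconclusive means mean below 50 but at least one replicate at or above 50; inactive means mean and every replicate below 50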
Myeloid diff MLP: promotes myeloid progenitor differentiation | actives 1% (n = 360,000) | calls only at 10 µM | ER-HoxA9 myeloid progenitors, lysozyme-GFP differentiation, flow cytometry | AID 624256;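 active means normalized GFP-positive differentiation at or above the plate's own cutoff, the solvent-only control mean plus 3 SD; inconclusive means no clear call, values can overlap the other calls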;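 further: cells exposed to compound for four days before flow analysis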
SENP1 FRET inh: blocks the human SENP1 SUMO protease catalytic domain. inhibition, % at 10 µM. actives 0.21% (n = 360,000). recombinant SENP1 catalytic domain, CyPet-SUMO1-YPet FRET cleavage. Q9P0U3;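 active means inhibition at least 30% at 10 µM, raw YFP signal under a set limit, fluorescence ratio 0.5 to 1.5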;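 further: 0% = enzyme with DMSO and 100% = no enzyme wells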
Target sequence (Q9P0U3 419-644 limits assumed): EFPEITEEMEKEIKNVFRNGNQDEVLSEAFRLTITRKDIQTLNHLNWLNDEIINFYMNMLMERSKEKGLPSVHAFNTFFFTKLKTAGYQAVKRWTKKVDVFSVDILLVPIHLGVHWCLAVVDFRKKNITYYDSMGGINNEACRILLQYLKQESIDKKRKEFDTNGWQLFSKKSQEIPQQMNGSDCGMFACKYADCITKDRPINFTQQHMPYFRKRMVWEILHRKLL
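System: Recombinant human SENP1 catalytic domain, His6-tagged | Incubation: Enzyme reaction for 50 min at room temperature, dark | Medium: Tris pH 8 with BME, BSA, NP40 and catalase | Also added: 25 nM SUMO1 FRET substrate | Compound: 10 µM single point, 0.5% DMSO | Measured by: FRET fluorescence in CFP and YFP emission channels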
* hit, by the source's call; i = inactive; ? = inconclusive; · = not tested or not shown; + = active, no number.

SMILES	VLA-4 inh	Platelet DG rel	Myeloid diff MLP	SENP1 FRET inh
CCOc1ccc2cc(/C=C/C(=O)c3ccco3)c(Cl)nc2c1	-29	7	+	-24
O=C(Nn1cnnc1)c1ccccc1CCc1ccccc1	6	62*	i	2
CCCCn1c(N)c(N(Cc2ccccc2OC)C(=O)C(C)Oc2ccc(Cl)cc2)c(=O)[nH]c1=O (stereo not given)	2	53*	i	1
C=CCNC(=O)NC(=O)COC(=O)/C=C/c1cccc([N+](=O)[O-])c1	-12	3	i	-1
CCC(C)NC(=O)CN1c2cccc3cccc(c23)S1(=O)=O (stereo not given)	6	-3	i	1
COc1ccc(-n2c(Cc3cc(=O)[nH]c(=O)[nH]3)nnc2SCC(=O)N2CCCC2)cc1	-6	1	i	6
CC1(C)CC(=O)C2=C(C1)Nc1ccccc1NC2	2	-4	i	-35
O=C(NC(=O)c1ccccc1)Nc1ccccn1	-8	82*	i	2
CCOc1ccc(C(=O)CCC(=O)N2CCN(c3ccc(O)cc3)CC2)cc1	18	·	+	-1
Cc1[nH]c(=O)[nH]c(=O)c1/C=N/NC(=O)CCCCCNC(=O)OC(C)(C)C	0	-14	i	1
Cc1cc(C)n(-c2ccn(Cc3ccc(Cl)cc3Cl)c(=O)n2)n1	13	-7	+	0
COc1ccc2oc(C(=O)N(C)Cc3ccc4c(c3)OCCO4)c(C)c2c1	6	-12	i	-6
CN(c1ccccc1)S(=O)(=O)c1cc(Cl)ccc1Cl	51*	0	i	2
CC1CCN(c2ccc(-c3ccc(NC(=O)C(F)(F)F)cc3)nn2)CC1	13	-10	i	1
O=C(O)COc1ccccc1C=NNc1ccc([N+](=O)[O-])cc1S(=O)(=O)Nc1ccc(Cl)cc1	0	·	i	-30
O=C(NCc1ccc(F)cc1)C(c1ccccc1)c1ccccc1	1	-14	i	3
CC1(C)CC(C(CCN(Cc2ccccc2)C(=O)c2ccco2)c2ccc(F)cc2)CCO1 (stereo not given)	-74	-1	i	1
CC(=O)c1ccc(NC(=O)CSc2nnc(C3CC3)n2C2CC2)cc1	-1	·	i	0
CN(C)c1ccccc1-c1cc(NC=O)c2ncc(-c3cccc(C(F)(F)F)c3)n2c1	·	·	+	-28
CC(=O)c1sc2nc(-c3cccs3)cc(C(F)(F)F)c2c1N	i	0	+	-6
Cc1cccc(NS(=O)(=O)c2cccc(C(=O)NCC(C)(C)N3CCOCC3)c2)c1	-10	3	+	2
N#Cc1c(-c2ccccc2F)cc(C2CC2)nc1SCC(=O)c1cccs1	-22	-6	+	-11
CCn1c(/C=C/c2c(C)[nH]c3ccccc23)nc2ccccc2c1=O	-2	-14	+	-25
CCOC(=O)C1=C(C2=CCCCC2)c2ccc(OC)cc2N(S(=O)(=O)C(F)(F)F)C1C(=O)OCC (stereo not given)	·	·	i	-15
COc1ccc(/C=N/Nc2nc(-c3cccnc3)nc3ccccc23)cc1OC	-27	7	i	-114
SMILES	VLA-4 inh	Platelet DG rel	Myeloid diff MLP	SENP1 FRET inh
CC1=C(C(=O)OCc2ccccc2)C(c2ccc(Br)cc2)NC(=O)N1CCCCCC(=O)O (stereo not given)	·	-3	i	0
N#Cc1c(Cl)cccc1-n1ccnc1	8	-1	+	2
CCOc1ccccc1NC(=O)CCC(=O)Nc1ccccc1OCC	-5	1	i	-4
CCCS(=O)(=O)NC(=O)C1(C)CCN(C(=O)c2ccccc2OC)C1 (stereo not given)	·	·	i	1
CSCCC(C)N1CCC(Oc2ccc(C(=O)N3CCCC3)cc2)CC1 (stereo not given)	-23	2	i	-21
COc1cccc(OC)c1NC(=O)Cn1nc(-c2ccc3c(c2)OCCO3)ccc1=O	14	-4	·	2
CCOc1ccccc1NC(=O)COC(=O)CSc1ccc(Cl)cc1	20	0	i	6
CC1CCCCC1NC(=O)CCCCn1c(=O)[nH]c2ccsc2c1=O (stereo not given)	-5	-15	+	0
N#C/C(=C\c1ccccn1)c1ccccn1	-11	28	+	3
O=C(c1ccc2ncsc2c1)N1CCN(c2cccc(C(F)(F)F)c2)CC1	·	·	+	-3
CC1CCN(C(=O)CCNS(=O)(=O)c2ccc3c(c2)c(=O)n(C)c(=O)n3C)CC1	9	7	i	1
Cn1c(=O)[nH]c(=O)c2c1nc(N1CCN(Cc3ccccc3)CC1)n2CCSc1ncccn1	5	0	+	-3
CCCCNC(=O)CCC(=O)Nc1ccc2nc(N3CCCCC3)cc(C)c2c1	3	-3	+	-4
COC(=O)c1sc(NC(=O)c2c(C)noc2C)nc1C	-1	53*	i	-1
Clc1ccc(C=Cc2ccccn2)cc1	·	·	i	0
CN(CC(=O)Nc1ccccc1Cl)C(=O)COC(=O)c1ccc(-c2ccc(O)cc2)cc1	-1	·	i	0
COc1cccc(C(=O)NCCNC(=O)c2ccc(C)nc2)c1	-2	2	i	0
CCOC(=O)c1ccc(NC(=O)NNC(=O)CCc2ccc(OC)cc2)cc1	4	2	+	3
COC(=O)CS(=O)(=O)c1ccc2c(c1)CC(=O)N2	20	64*	i	0
Nc1c(N2CCCC2)cc(Cl)c2nonc12	-15	-5	i	61*
CNC(=O)C[C@@H]1C(=O)N(C2CCCCC2)CC1(C)C	·	·	+	0
c1ccc(-c2ccc(OCCCn3cncn3)cc2)cc1	-5	·	i	1
CN(C)S(=O)(=O)c1cc(NC(=O)CSc2ncc(C(F)(F)F)cc2Cl)ccc1Cl	13	1	+	1
Cc1nn(C)c(C(=O)Nc2ccn(Cc3c(F)c(F)cc(F)c3F)n2)c1[N+](=O)[O-]	5	-8	+	1
Cc1sc(NC(=O)c2sc3nc4c(C)cccc4cc3c2N)c(C#N)c1C	-455	6	+	-22
SMILES	VLA-4 inh	Platelet DG rel	Myeloid diff MLP	SENP1 FRET inh
Cn1cnnc1SCC(=O)NNC(=O)c1ccc([N+](=O)[O-])cc1	12	·	i	2
O=C(NCc1cccc(F)c1)c1cccc2c1C(=O)c1ccc(N3CCC(Cc4ccccc4)CC3)cc1S2(=O)=O	-329	·	+	-29
COc1cc(CCCN2C(=O)C(=O)NC[C@H]2Cc2cccc3ccccc23)cc(OC)c1OC	-8	0	i	0
O=C(O)COCC(=O)N1CCCN(c2ccc(C(F)(F)F)cn2)CC1	-1	-1	+	2
CCN1C(=O)[C@H]2[C@@H](c3ccc(OC)cc3)N[C@]3(CCCN(Cc4ccc(C(F)(F)F)cc4)C3=O)[C@H]2C1=O	·	·	i	0
Cc1ccc2c(c1)CCCN2CC(=O)Nc1cc(S(=O)(=O)N2CCCC2)ccc1Cl	-89	·	+	-10
